This passage reports yeast fitness results from the RNAGym collection of RNA variant scans (doi:10.1126/science.aae0568).

Variants at the floor of the assay were thinned out.

To fix the notation:
B1: tRNA (parent)
chain: GUUCCGUUGGCGUAAUGGUAACGCGUCUCCCUCCUAAGGAGAAGACUGCGGGUUCGAGUCCCGUACGGAACG

The variants in this series derive from B1. Kind of series: yeast fitness relative to wild type (ratio to wild type); higher = fitter; tRNA-Arg(CCU), competitive growth, 37 C, YPD. In outline: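 Genotype frequency changes were the basis for Darwinian fitness relative to wild type. The frequencies came from 100-nucleotide paired-end sequencing of gene amplicons from the start population and each end population of pooled yeast strains with tRNA-Arg(CCU) gene variants at the native locus. Competition ran in YPD at 37°C for 24 hours in six replicates, genotypes needed ≥ 100 starting reads, and estimates < 0.5 were set to 0.5.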
Consider GUUCCGUUGGCGUAAUGAUAAGGCGUGUCCCUCCUAAGGAGAAGACUGUGGGUUCGAAUCCCGUACGGAACG [G18A C22G C27G C49U G58A], for which the yeast fitness was determined as 0.608.

Turning to GUUCCGUUGGCGUAAUGAUAACGCGUCUCCCUCCUAAGGAGAAGAGUGCGGGUUCGAGUCCCGUACGGAACG [G18A C46G], the yeast fitness was determined as 0.749.

On to GUUCCGUUGGCGUAAUGAUAACGCGUCUCCCUCCUAAGGAGAAGAAUGCGGGUUCGAGUCCCGUACGGAACG [G18A C46A], for which the yeast fitness is 0.692.

Regarding GUUCCGUUGGCGUAAUGAUAACGCGUCUCCCUCCUAAGGAGAAGAUUGCGGGUUCGAGUCCCGUACGGAACG [G18A C46U], the yeast fitness was 0.749.

With GUUCCGUUGGCGUAAUGAUAACGCGUCUCCCUCUUAAGGAGAAGACUGCGGGUUCGAGUUCCGUACGGAACG [G18A C34U C60U], the yeast fitness is no more than 0.5.

As for GUUCCGUUGGCGUAAUGAUAACGCGUCUCCCUCCUAAGGAGCAGACUACGGGUUCGAGUACCGUACGGAACG [G18A A42C G48A C60A], the yeast fitness is no more than 0.5.

As to GUUCCGUUGGCGUAAUGAUAACGCGUCUCGCUCCUAAGGACAAGACUGCGGGUUCGAGUCCCGUACGGAACG [G18A C30G G41C], the yeast fitness is no more than 0.5.

As for GUUCCGUUGGCGUAAUGAUAACGCGUCUCCCUCCUAAGGGGAAGACUGCGGGUUCGAGUCCCGUACGGAACG [G18A A40G], the yeast fitness stood at 0.74.

With GUUCCGUUGGCGUAAUGAUAACGCGUCUCCCUCCUAAGGAGAAGACUGCGGGUUCGGCUCCCGUACGGAACG [G18A A57G G58C], the yeast fitness turned out to be 0.63.

On to GUUCCGUUGGCGUAAUGAUAACGCGUUUCCAUCCUAAGGAGAAGACUGCGGGUUCGAGUCCCGUACGGAACG [G18A C27U C31A], for which the yeast fitness was no more than 0.5.

On to GUUCCGUUGGCGUAAUGAUAACGUGUCUCCCUCCUAAGGAGAAGACGGCGGGUUCGAGUCCCGUACGGAACG [G18A C24U U47G], for which the yeast fitness is no more than 0.5.

Take GUUCCGUUGGCGUAAUGAUAAUGCGUCUCCCUCCUAAGGCGAAGACUGCGGGUUCGAGUCCCGUACGCAACG [G18A C22U A40C G68C]: the yeast fitness was no more than 0.5.

In the case of GUUCCGUUGGCGUAAUGAUAACGCGUCUCCCUCCUAAGGAGAGGACUGCGGGUUCGAGUCCCGUCCGGAACG [G18A A43G A65C], the yeast fitness was determined as 0.595.

As to GUUCCGUUGGCGUAAUGAUAACGGGUUUCCCUCCUAAGGAGAAGACUGCGGGUUCGAGUCCUGUACGGAACG [G18A C24G C27U C62U], the yeast fitness was no more than 0.5.

On to GUUCCGUUGGCGUAAUGAUAACGCGUCUCGCUCCUAACGAGAAGACUGCGGGUUCGAGUCCCGUACGGAACG [G18A C30G G38C], for which the yeast fitness worked out at 0.529.

As for GUUCCGUUGGCGUAAUGAUAACGCGUCUCCCUUCUAAGGAGAAGAGUGCGGGUUCGAGUCCCGUACGGAACG [G18A C33U C46G], the yeast fitness is 0.634.

Take GUUCCGUUGGCGUAAUGAUAACGCGUCUCGCUCCUAAGGAGAACACUGCGGGUUCGAGUCCCGUACGGAACG [G18A C30G G44C]: the yeast fitness worked out at 0.646.

Take GUUCCGUUGGCGUAAUGAUAACGCGUCUCCCUCGUAAGGAGAAGACUGCGGGUUGGAGUCCCGUUCGGAACG [G18A C34G C55G A65U]: the yeast fitness was no more than 0.5.

Regarding GUUCCGUUGGCGUAAUGAUAACGCGUCUCCCUCCUAAGGAGAAGACUGUGGGUCCGAGUCCCGUACGGAACG [G18A C49U U54C], the yeast fitness is 0.539.

Turning to GUUCCGUUGGCGUAAUGAUAACGCGUCUCCCUCUUAAGGAGAAGACUACGGGUUCGAGUCCCGUCCGGAACG [G18A C34U G48A A65C], the yeast fitness is no more than 0.5.

Take GUUCCGUUGGCGUAAUGAUAACGCGUCUCCCUCCUAAGGAGCAGACUGCGGGUUCGAGUCCCGUACGGUACG [G18A A42C A69U]: the yeast fitness is 0.542.

GUUCCGUUGGCGUAAUGAUAAUGCGUCUCCCUCCUAAGGAGAAGACUGCGGGUUCGAGUCCCGUACGGAACG [G18A C22U]: the yeast fitness was determined as 0.636.

On to GUUCCGUUGGCGUAAUGAUAACGCGUCUUCAUCCUAAGGAGAAGACUGCGGGUUCGAGUCCCGUAUGGAACG [G18A C29U C31A C66U], for which the yeast fitness is no more than 0.5.

In the case of GUUCCGUUGGCGUAAUGAUAACGCGUCUCCCUCCUAAGGAGAAGCCUGCGGGUUUGAGUCGCGUACGGAACG [G18A A45C C55U C61G], the yeast fitness is no more than 0.5.

In the case of GUUCCGUUGGCGUAAUGAUAACGCGUCUCACACCGAAGGAGAAGACUGCGGGUUCGAGUCCCGUACAGAACG [G18A C30A U32A U35G G67A], the yeast fitness was no more than 0.5.

As for GUUCCGUUGGCGUAAUGAUAACGCGUCUCCAUCCUAAGGAGAAGACUGCGGGUUCCAGUCCCGUACGGCACG [G18A C31A G56C A69C], the yeast fitness is no more than 0.5.

As for GUUCCGUUGGCGUAAUGAUAACGCGUCUCCGUCCUAAGGAAAAGACUGCGGCUUCGAGUUCGGUAGGGAACG [G18A C31G G41A G52C C60U C62G C66G], the yeast fitness was no more than 0.5.

Consider GUUCCGUUGGCGUAAUGAUAACGCGUCUCCCUCCUAAGGAGAAGACUGCGGGUUCGAGUCCCGUACGGAUCG [G18A A70U], for which the yeast fitness is 0.956.

For the variant GUUCCGUUGGCGUAAUGAUAACGAGUCUCCCUCCUAAGGAGAAGACUGCGGGUUCGAGUCCCGUACGGAACG [G18A C24A], the yeast fitness came out at 0.564.

For GUUCCGUUGGCGUAAUGAUAACGCGUCUCCCUCCUAAGGAGAAGACUGCGGGUUCGAGUCCCGUACGGCACG [G18A A69C], the yeast fitness was 0.926.

In the case of GUUCCGUUGGCGUAAUGAUAACGCGUCUCCGUCAUAAGGAGAAGACCGCGGGUUCGAGUCCCGUACGGAACG [G18A C31G C34A U47C], the yeast fitness was no more than 0.5.

For the variant GUUCCGUUGGCGUAAUGAUAACGCGUCUCCAUCCUAAGGAGAAGACUGCGGGUUCGAGUCCCGUACGGAACG [G18A C31A], the yeast fitness was determined as 0.554.

For the variant GUUCCGUUGGCGUAAUGAUAACGCGUCUCCCUCCUAAGGAGAAGACUGCGGGUUCGAGUACCGUACAGAACG [G18A C60A G67A], the yeast fitness is no more than 0.5.

In the case of GUUCCGUUGGCGUAAUGAUAACGCGUCUCCCUCCUAAGGAGACGACUGCGGGUUCGAGUCCCGUAGGGAACG [G18A A43C C66G], the yeast fitness was 0.505.

For GUUCCGUUGGCGUAAUGAUAACGCGUCUCCGUCCUAAGGAGAAGACUGCGGGUUCGAGUCCCGUACGGAUCG [G18A C31G A70U], the yeast fitness was 0.687.

Regarding GUUCCGUUGGCGUAAUGAUAAAGCGUCUCCCUCCUACGGACAAGACUGCGGGUUGGAGUCCCGAACGGAACG [G18A C22A A37C G41C C55G U64A], the yeast fitness is no more than 0.5.

For the variant GUUCCGUUGGCGUAAUGAUAACGAGUCUCCAUCCUAAGGAGAAGACUGCGGGUUCGAGUCCCGUACGGAACG [G18A C24A C31A], the yeast fitness is no more than 0.5.
